According to ChEMBL document CHEMBL3124806, “Imidazopyridine-fused [1,3]-diazepinones: synthesis and antiproliferative activity” (Eur J Med Chem, 2014):

Assays:
Ovis aries = organism: Ovis aries; experiment: Inhibition of sheep brain tubulin polymerization at 100 uM after 40 mins by DAPI staining-based fluorescence assay
Method in brief: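 Microtubular protein was purified from sheep brain by two assembly/disassembly cycles (37 °C/0 °C) in MES buffer (100 mM MES pH 6.6, 1 mM EGTA, 0.5 mM MgCl₂). Compound in DMSO was added to 10 µM tubulin with 10 µM DAPI and incubated 40 min at RT. GTP (1 mM) was then added, and assembly was followed by DAPI fluorescence at 37 °C.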

MDA-MB-435 = experiment: Cytotoxicity against human MDA-MB-435 cells assessed as cell growth at 10 uM after 48 hrs by MTT assay relative to untreated control; type: functional; conditions: MDA-MB-435, 48 h, read-out: Activity
Method in brief: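 Melanoma lines grown at 37 °C in humidified 5% CO2: MDA-MB-435 in DMEM/Ham's F12 1:1 with 10% FCS and antibiotics, SK-MEL-2 in RPMI-1640 with 10% FCS. Cells plated 24 h, then exposed 48 h to 100–0.01 µM (dilutions from fresh 100 µM stock in medium). MTT 0.5 mg/mL added for 4 h, crystals dissolved in EtOH/DMSO 1:1, absorbance read at 540 nm. Mean ± SD of three independent experiments.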

| inhibition (Ovis aries) [%] | SMILES | growth at 10 µM (MDA-MB-435) [%] |
| --- | --- | --- |
| 8 | C[C@@H]1NC(=O)Nc2nc3ccccn3c2C1=O | 86 |
| 30 | C[C@@H]1NC(c2ccc([N+](=O)[O-])cc2)=Nc2nc3ccccn3c2C1=O | 99 |
